Inconclusive results are not listed.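 Rule for the calls, unless noted: active = inhibition over a set limit, the all-compound mean plus 3 SD, in both replicate runs; inconclusive = over that limit in just one replicate run; inactive = at or under that limit in both runs.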
What was measured:
[1] = S. cerevisiae growth inhibition in permissive medium (OD615), pilot counter-assay for S. cerevisiae lifespan shortening project, permissive growth control (AID 705;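 active = growth inhibition above 25% in both replicates, a cutoff set 3 SD above the mean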); conditions: OD615, 24 h, at 10 µM, active compounds read high
Method in brief: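 assay system = Saccharomyces cerevisiae strain carrying genetically modified DeaD replicative-lifespan system | technique = absorbance (optical density) at 615 nm | buffer or medium = permissive raffinose/galactose medium | timing = cells pre-grown 4 h, then 24 h compound exposure, 30 °C humidified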

[2] = S. cerevisiae growth inhibition in restrictive medium, OD615, pilot screen, restrictive growth control, yeast lifespan reduction project (AID 706;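 active = growth inhibition above a set limit, 3 SD over mean compound inhibition, in both replicates, cut at about 43% in these data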;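 note: modified DeaD lifespan yeast strain shifted to restrictive glucose medium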); conditions: OD615, 48 h, at 10 µM, active compounds read high
Method in brief: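 System: modified S. cerevisiae. Buffer or medium: CSMM-D glucose medium. Incubation: 4 h pre-growth plus 48 h compound exposure, 30 °C. Detection: absorbance (optical density) measured at 615 nm.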

[3] = doxorubicin toxicity protection in MRP-1 cells – H69AR cells, CellTiter-Glo, duplicate, MRP-1 activator project, pilot screen (AID 807;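 active = viability increase at or above a cutoff of the median across tested compounds plus 3 SD, cut at about 8.5% in these data, passing the limit was not always enough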;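 note: compound pretreatment 18-22 h then 72 h combined with doxorubicin; 0% = doxorubicin alone and 100% = vehicle without doxorubicin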); conditions: H69AR viability with doxorubicin, CellTiter-Glo luminescence; at 10 µM; active compounds read high
[4] = viability of HCT116 without oncogenic beta-catenin – human colon tumor cells, pilot screen (AID 823;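 active = cell viability at or below a set limit in both duplicate runs, the limit being the all-compound median minus 4 SD, cut at about 23% in these data, passing the limit was not always enough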;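 note: 0% = wells killed by 20 µM Hyamine and 100% = untreated DMSO cell wells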); conditions: HCT116 beta-catenin knockout viability, CellTiter-Glo, 60 h; at 10 µM; active compounds read low
[5] = viability of PTEN-null HCT116 cells – cell-based, HCT116 clonal line, CellTiter-Glo, pilot screen (AID 824;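 active = viability at or below 27.92% in each of two runs, the all-compound median minus 4 SD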;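 note: 0% = 20 µM Hyamine control and 100% = vehicle cell control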); conditions: HCT116 PTEN-deleted viability, 60 h, at 10 µM, active compounds read low
[6] = RAM pathway blockade in budding yeast – dse1pr::URA3 reporter, 5-FOA selection, pilot screen (AID 869);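 note: 0% = DMSO wells with no growth and 100% = 10 µM 1-NA-PP1 with full growth; RAM network block rescues cells from 5-FOA so hits raise OD615 growth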; conditions: S. cerevisiae dse1pr::URA3 5-FOA growth, OD615, 2 d; at 10 µM; active compounds read high; strain carries analog-sensitive mutant Cbk1 kinase
[7] = RAM signaling pathway blockade in yeast – S. cerevisiae, Pdr1DBD-CYC8 efflux-inhibited sensitized strain, primary screen (AID 1298;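 active = RAM network inhibition above 8.4% in each of two replicates, 3 SD over the compound average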;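 note: 0% = DMSO untreated cells without growth and 100% = 10 µM 1-NA-PP1 full growth; higher means more yeast growth rescued from 5-FOA killing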); conditions: S. cerevisiae cbk1-as DSE1-URA3 strain, 5-FOA growth OD615, 2 d; at 50 µM; active compounds read high

CC1CCCCN1CCNC(=O)c1cc2c(=O)n(C)c3ccccc3c2n1C (stereo unspecified)
inactive: growth inhibition [1] -12.9% | growth inhibition [2] -9.04% | viability increase [3] -6.71% | viability [4] 78.9% | viability [5] 72.7% | inhibition [6] 2.5% | RAM network inhibition [7] 1.31%

CCC(=O)Nc1ccc(S(=O)(=O)N2CCc3ccccc3C2)cc1
inactive: growth inhibition [1] -7.58% | growth inhibition [2] -3.42% | viability increase [3] -3.43% | viability [4] 89.1% | viability [5] 90.1% | inhibition [6] 0.395% | RAM network inhibition [7] 10%

CCOC(=O)N1CCN(c2cc(C)nc3nc(C)nn23)CC1
inactive: growth inhibition [1] -11.9% | growth inhibition [2] -9.88% | viability increase [3] -1.28% | viability [4] 105% | viability [5] 97.1% | inhibition [6] 3.44% | RAM network inhibition [7] 2.21%

Cc1cc(C)n(-c2ncc(-c3ccccc3)nn2)n1
inactive: growth inhibition [1] -2.83% | growth inhibition [2] 29.2% | viability increase [3] -0.89% | viability [4] 105% | viability [5] 105% | inhibition [6] 0.43% | RAM network inhibition [7] 2.61%

Cc1c(C(=O)N2CCN(C(=O)c3ccco3)CC2)sc2nc(-c3ccc(F)cc3)cn12
inactive: growth inhibition [1] -0.195% | growth inhibition [2] 3.62% | viability increase [3] -2.53% | viability [4] 91.8% | viability [5] 89.3% | inhibition [6] 0.195% | RAM network inhibition [7] 3.7%

COc1ccc(S(=O)(=O)Nc2ccc3oc(C)c(C(=O)O)c3c2)cc1
inactive: growth inhibition [1] 3.11% | growth inhibition [2] -3.25% | viability increase [3] -2.36% | viability [4] 95.5% | viability [5] 91.2% | inhibition [6] 1.54% | RAM network inhibition [7] 3.39%

Cc1ccc(NC(=O)C2CCCN2S(=O)(=O)c2ccc3c(c2)CCC(=O)N3)cc1Cl (stereo unspecified)
inactive: growth inhibition [1] -9.43% | growth inhibition [2] 8.74% | viability increase [3] 3.52% | viability [4] 81.8% | viability [5] 85.8% | inhibition [6] 2.66% | RAM network inhibition [7] 3.45%

Cc1nn(Cc2nc(-c3cccs3)no2)c(C)c1Br
inactive: growth inhibition [1] 0.735% | growth inhibition [2] 12% | viability increase [3] -1.13% | viability [4] 103% | viability [5] 101% | inhibition [6] 1.93% | RAM network inhibition [7] 3.61%

O=C(Cn1c(=O)oc2cc(S(=O)(=O)N3CCc4ccccc43)ccc21)NC1CCCC1
inactive: growth inhibition [1] -3.26% | growth inhibition [2] 2.94% | viability increase [3] -1.06% | viability [4] 78.8% | viability [5] 73.9% | inhibition [6] 2.91% | RAM network inhibition [7] 0.88%

N#Cc1nc(COc2ccccc2)oc1N1CCCCC1
inactive: growth inhibition [1] -9.45% | growth inhibition [2] 10.3% | viability increase [3] 2.53% | viability [4] 87.5% | viability [5] 88.9% | inhibition [6] 0.495% | RAM network inhibition [7] -1.83%

COCc1cc(=O)n2[nH]c(-c3cccc(Br)c3)cc2n1
inactive: growth inhibition [1] -25.1% | growth inhibition [2] -16.1% | viability increase [3] -2.23% | viability [4] 92.9% | viability [5] 86.7% | inhibition [6] 0.76% | RAM network inhibition [7] 5.82%

O=C(CCSCCC(=O)NCc1cccs1)NCc1cccs1
inactive: growth inhibition [1] -5.92% | growth inhibition [2] 3.44% | viability increase [3] -1.73% | viability [4] 94.5% | viability [5] 96.3% | inhibition [6] 3.47% | RAM network inhibition [7] 2.86%

COc1ccc(C2C3=C(CC(C)(C)CC3=O)Nc3c2c(=O)[nH]c(=O)n3Cc2ccccc2)cc1 (stereo unspecified)
inactive: growth inhibition [1] -7% | growth inhibition [2] 6.84% | viability increase [3] -2.53% | viability [4] 89.5% | viability [5] 74.5% | inhibition [6] 1.65% | RAM network inhibition [7] 6.38%

O=C1CN(C(=O)CN2CCOCC2)C(c2ccccc2)c2cc(Br)ccc2N1 (stereo unspecified)
inactive: growth inhibition [1] -9.19% | growth inhibition [2] -11.4% | viability increase [3] -3.48% | viability [4] 96.4% | viability [5] 92.8% | inhibition [6] 0.785% | RAM network inhibition [7] 1.01%

CN(Cc1ccccc1)C(=O)c1ccc2c(c1)OCCO2
inactive: growth inhibition [1] -14.5% | growth inhibition [2] -4.09% | viability increase [3] -0.29% | viability [4] 89.5% | viability [5] 94.6% | inhibition [6] 1.48% | RAM network inhibition [7] 3.49%

O=C(NCC1CCCO1)c1ccc2c(c1)OCO2 (stereo unspecified)
inactive: growth inhibition [1] -3.01% | growth inhibition [2] 6% | viability increase [3] 0.18% | viability [4] 98.4% | viability [5] 94.3% | inhibition [6] 0.385% | RAM network inhibition [7] 3.13%

Nc1nc(NC(=O)c2cccc(S(=O)(=O)N3CCCCCC3)c2)nc(-c2ccccc2)n1
inactive: growth inhibition [1] -1.66% | growth inhibition [2] 6.65% | viability increase [3] -4.04% | viability [4] 74.8% | viability [5] 74.4% | inhibition [6] 3.56% | RAM network inhibition [7] 4.53%

CCOc1ccc(-c2nc(CSCC(=O)N3CCN(C(=O)c4ccco4)CC3)c(C)o2)cc1
inactive: growth inhibition [1] -0.515% | growth inhibition [2] 26% | viability increase [3] -2.43% | viability [4] 81.9% | viability [5] 90.4% | inhibition [6] 0.525% | RAM network inhibition [7] 10.9%
